The list is not random: actives were taken first. Their share in the collection is about 4.9%.
STAT1 inh: STAT1 signaling inhibitors, primary screen, cell-based, HTS, luciferase reporter. NIH 3T3 STAT1-luciferase reporter, IFN-gamma, luminescence. inhibition, % at 5.5 µM. actives 0.35% (n = 200,000);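 active means inhibition above a set limit, the mean inhibition across all tested compounds plus 3 SD, cut at about 34% in these data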
STAT3 inh: IL-6 driven STAT3 reporter inhibitors, primary screen, U3A cells, luciferase, luminescence, MLSCN library. IL-6 STAT3-luciferase reporter; host cell line lacks STAT1. inhibition, % at 5.5 µM. actives 0.89% (n = 190,000). AID 862, 2007;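 active means inhibition above the mean inhibition across all screened compounds plus 3 SD, cut at about 44% in these data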
NF-kB expr up: activators of NF-kB expression in neurons, primary screen, cell-based, HTS. actives 1.6% (n = 190,000). human neuronal cells, NF-kB reporter expression; stronger effect = higher value. fold change at 12.5 µM; in the data active means fold change above about 3.3
STAT3 act-1: IL-6 driven STAT3 reporter potentiators, primary screen, U3A cells, luciferase, luminescence, MLSCN library. actives 0.91% (n = 190,000). activation (% of control), % at 5.6 µM. IL-6 STAT3-luciferase reporter; 100% = signal with IL-6 EC80 alone;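 active means activation above the screen-wide mean of compound activation plus 3 SD, cut at about 130% in these data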
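Test system: STAT3-luciferase reporter U3A cells; Detection: reporter luminescence signal; Times: 1 h compound pre-exposure, 6 h IL-6 stimulation, 37 °C; Benchmarks: IL-6-only high control; Also added: IL-6 stimulus at 33 ng/mL final.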
STAT1 act-1: STAT1 signaling activators, primary screen, cell-based, HTS, luciferase reporter | NIH 3T3 STAT1-luciferase reporter, IFN-gamma, luminescence; 100% = IFN-gamma alone, no compound | activation (% of control), % at 5.5 µM | actives 2.6% (n = 200,000);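 active means activation above the screen-wide mean activation plus 3 SD, cut at about 130% in these data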
APP 5'UTR act: activators of APP 5'UTR luciferase reporter, primary screen, SH-SY5Y cells; SH-SY5Y APP 5'UTR luciferase reporter, luminescence; zero percent = DMSO vehicle wells; activation, % at 2 µM; actives 1% (n = 190,000); AID 1276, 2008;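 active means activation above a set limit, based on mean plus 3 SD of controls, cut at about 140% in these data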
STAT3 act-2: STAT3 reporter potentiators, retest of hits, confirmation, U3A cells, luciferase, luminescence; shares compounds with STAT3 act-1; IL-6 potentiation; U3A cells lack STAT1; 100 means same as IL-6 alone; potentiation (% of control), % at 5.7 µM; actives 64% (n = 1,200); AID 1267, 2008;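 active means percent activation of the STAT3 luciferase reporter above a set limit taken from the earlier primary screen, cut at about 130% in these data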
NFkB act 2: NF-kB reporter activators in human cells, counter-screen for STAT3 activator project; AID 1309, 2008; shares compounds with STAT3 act-1; NF-kappaB reporter activation; actives 11% (n = 1,200); activation (% of control), % at 5.7 µM; in the data active means activation above about 120%;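 further: reporter induced by TNF-alpha stimulation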
STAT1 act-2: STAT1 reporter activators, IFN-gamma induced, counter-screen for STAT3 activator project, cell-based, NIH 3T3, luciferase luminescence. shares compounds with STAT3 act-1. NIH 3T3 STAT1-luciferase reporter. activation (% of control), % at 5.7 µM. actives 13% (n = 1,200);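 active means activation above the solvent-only control well mean plus 3 SD, set per screening run, cut at about 120% in these data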
A number is an active result; – = inactive; · = not tested or not shown.

SMILES	STAT1 inh	STAT3 inh	NF-kB expr up	STAT3 act-1	STAT1 act-1	APP 5'UTR act	STAT3 act-2	NFkB act 2	STAT1 act-2
COc1ccc(-c2cc(C(=O)NCc3cccnc3)no2)cc1	–	–	–	–	–	·	·	·	·
COc1cc(/C=N/NC(=O)c2cccnc2)ccc1OS(=O)(=O)c1cc(C)ccc1C	–	–	–	–	–	–	·	·	·
COc1cc(OC)c(NC(=O)c2ccccc2F)cc1Cl	–	–	–	138	–	–	–	–	–
Clc1ccc(C2Nc3ccccc3-n3cccc32)cc1 (configuration not stated)	–	–	–	165.6	–	–	160.3	–	–
O=C(O)c1cc2ccc3ccccc3c2oc1=O	–	–	–	152	–	–	–	–	–
Cc1sc2nc(CSc3cccc(C(F)(F)F)c3)[nH]c(=O)c2c1C	–	–	–	–	–	–	·	·	·
Cc1ccc2nc(NC(=O)COC(=O)c3ccco3)sc2c1	–	–	–	–	–	–	·	·	·
Cc1cc(C)c(NC(=O)CS(=O)CC(=O)NCC2CCCO2)c(C)c1 (configuration not stated)	–	–	–	140	–	–	–	–	–
O=C(c1cc2ccccc2o1)N1CCCC1	–	–	–	–	–	–	·	·	·
COc1ccc(CNC(=O)C(=O)NCC2OCCN2S(=O)(=O)c2cccs2)cc1 (configuration not stated)	–	–	–	–	–	–	·	·	·
Cc1cccc(Oc2ccc(N)cc2)c1	–	–	–	–	–	–	·	·	·
Cc1cccc(C(=O)Nc2nccs2)c1[N+](=O)[O-]	–	–	–	–	–	–	·	·	·
Cc1ccc(C)c(NC(=O)c2cnn3ccccc23)c1	–	–	–	–	–	–	·	·	·
O=C(Nc1nc(-c2cccs2)cs1)c1cccc(S(=O)(=O)N2CCCCCC2)c1	–	–	–	140	–	–	–	–	125
Cc1ccc(O)c(NC(=O)CCCC(=O)O)c1	–	–	–	–	–	–	·	·	·
CC(=O)NC(CCS(C)(=O)=O)C(=O)N1CCc2ccccc21 (configuration not stated)	–	–	–	137	–	–	–	–	–
Cc1ccc(N)c2c1OCCC2=O	–	–	–	137	–	–	137	–	–
CC(=O)Nc1ccccc1-c1nn[nH]n1	–	–	–	151	–	–	142	–	–
CN1CCc2c(sc3ncn4nc(-c5ccccc5O)nc4c23)C1	–	–	–	182	–	–	164	–	–
N=C(SC1CC(=O)N(c2ccc(F)cc2)C1=O)N1N=C(c2ccccc2)CC1c1ccccc1 (configuration not stated)	–	–	–	–	–	–	·	·	·
CCCCCCC1CCC(C(=O)N2CCOCC2)CC1 (configuration not stated)	–	–	–	–	–	–	·	·	·
COc1ccccc1NC(=O)Cn1nnc(-c2ccccc2NC(=O)c2cnccn2)n1	–	–	–	–	–	–	·	·	·
Cc1c(C(=O)Oc2ccc(F)cc2)sc2ncn(Cc3cccc(F)c3)c(=O)c12	–	–	–	–	–	–	·	·	·
CCOc1ccc(NC(=O)Cc2ccccc2)c([N+](=O)[O-])c1	–	–	–	–	–	–	·	·	·
COc1ccc(CC(=O)NC(C)C2COc3ccccc3O2)cc1OC (configuration not stated)	–	–	–	–	–	–	·	·	·
SMILES	STAT1 inh	STAT3 inh	NF-kB expr up	STAT3 act-1	STAT1 act-1	APP 5'UTR act	STAT3 act-2	NFkB act 2	STAT1 act-2
Cc1ccc(C(=O)N2CCN(S(=O)(=O)c3ccc(C)cc3)CC2)cc1	–	–	–	146	–	–	–	–	–
COc1cccc(-c2nc(N3CCCCC3C)c3ccccc3n2)c1O (configuration not stated)	–	–	–	138.1	–	–	138.1	–	–
Cc1ccc(C(=O)Nc2cc(Cl)ccc2OC(=O)c2ccc(C)cc2)cc1	–	–	4.1	140	–	–	–	–	–
S=C(N/N=C1\CCc2ccccc21)NC1CCCCC1	–	–	–	136.6	–	–	164.1	135.1	122.1
O=C(NCCc1ccccc1)c1nc(-c2cccs2)no1	–	–	–	–	–	–	·	·	·
Oc1ccc2ccccc2c1/C=N/c1nc2c(s1)CCCC2	–	–	–	154	–	–	136	–	–
CCOC(=O)c1sc2nc(C)cc(-c3ccccc3)c2c1N	–	–	–	–	–	–	·	·	·
Cc1ccc(-n2nnnc2CSc2nnc(-c3ccc(O)cc3)o2)cc1	–	–	–	–	–	·	·	·	·
C/C(=N\NC(=O)c1ccc(Cl)cc1)c1ccc(N2CCOCC2)cc1	–	–	–	–	–	–	·	·	·
Oc1cccc2ccc(/C=C/c3cccs3)nc12	–	–	–	148	–	148	189	121	–
Cc1ccc(CNC(=O)C2CC(c3ccccc3[N+](=O)[O-])=NO2)cc1 (configuration not stated)	–	–	–	156	–	–	174	–	–
Oc1ccc(Cl)cc1/C=C/c1ccc2cccc(O)c2n1	–	–	–	167	–	–	156	–	–
O=C(CNc1cccc2ccccc12)N/N=C/c1ccc(OC(=O)/C=C/c2ccco2)cc1	–	–	–	156.3	–	–	–	–	–
C/C(=N\Nc1nc(-c2cc(C)ccc2C)cs1)c1cc2c(ccc3ccccc32)oc1=O	–	–	–	146	–	–	–	–	–
COc1cc(NC(=O)c2ccc(Cl)cc2)c(OC)cc1Cl	–	–	–	149	–	–	–	–	–
CCc1ccc(NC(=S)Nc2cccc(OC)c2)cc1	–	–	–	–	–	–	·	·	·
COc1ccccc1NC(=O)c1[nH]c(C)c(C(C)=O)c1C	–	–	–	162	–	–	158	–	–
COc1ccc(C2c3[nH]c4ccccc4c3CCN2C(=O)c2cc3ncccn3n2)c(F)c1 (configuration not stated)	–	–	–	146	–	–	149	–	–
COc1ccccc1-c1noc(-c2ccncc2)n1	–	–	–	–	–	–	·	·	·
